From ChEMBL document CHEMBL1155998, “Design and synthesis of piperazinylpyrimidinones as novel selective 5-HT(2C) agonists” (Bioorg Med Chem Lett, 2009)

Assays:
[1] = target: T1, 5-hydroxytryptamine receptor 2C (Homo sapiens, UniProt P28335); assay: Agonist activity at human recombinant 5HT2C receptor expressed in CHO K1 cells assessed as calcium mobilisation by FLIPR assay; assay type: functional, cell-based
T1 sequence (P28335 whole entry): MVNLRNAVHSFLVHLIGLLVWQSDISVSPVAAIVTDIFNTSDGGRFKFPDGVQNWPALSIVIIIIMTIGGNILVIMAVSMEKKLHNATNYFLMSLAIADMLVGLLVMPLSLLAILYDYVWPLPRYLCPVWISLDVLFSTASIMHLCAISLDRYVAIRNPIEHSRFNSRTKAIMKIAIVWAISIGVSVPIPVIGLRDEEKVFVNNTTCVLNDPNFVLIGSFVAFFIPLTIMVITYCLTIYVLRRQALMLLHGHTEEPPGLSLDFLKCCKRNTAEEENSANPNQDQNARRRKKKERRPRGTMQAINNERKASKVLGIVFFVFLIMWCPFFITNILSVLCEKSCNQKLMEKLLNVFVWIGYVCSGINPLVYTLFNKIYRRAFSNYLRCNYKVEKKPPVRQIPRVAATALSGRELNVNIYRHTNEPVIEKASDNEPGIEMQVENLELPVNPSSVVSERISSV
Outline: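 Recombinant CHO K1 cells expressing the human 5-HT2C receptor. Agonism was read as a fluorescent calcium mobilisation signal in a FLIPR assay. Values were reported as EC50 and Emax (%).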

[2] = target: T2, 5-hydroxytryptamine receptor 2C (Homo sapiens) (UniProt P28335); assay: Agonist activity at human recombinant 5HT2C receptor transfected in CHO K1 cells assessed as calcium mobilisation at 10 uM by FLIPR assay relative to serotonin; assay type: functional, cell-based
T2 sequence (whole entry): T1 sequence (P28335 whole entry)
Outline: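 Recombinant CHO K1 cells stably expressing the human 5-HT2C receptor; agonist-induced calcium mobilisation read as a fluorescence signal on FLIPR. Potency reported as EC50 and efficacy as Emax (%).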

[3] = Lipophilicity, log Dof the compound at pH 7.4; assay type: physicochemical; conditions: buffer
[4] = target: T3, 5-hydroxytryptamine receptor 2A (Homo sapiens, UniProt P28223); assay: Agonist activity at human recombinant 5HT2A receptor transfected in CHO K1 cells assessed as calcium mobilisation at 10 uM by FLIPR assay; assay type: functional, cell-based
T3 sequence (P28223 whole entry): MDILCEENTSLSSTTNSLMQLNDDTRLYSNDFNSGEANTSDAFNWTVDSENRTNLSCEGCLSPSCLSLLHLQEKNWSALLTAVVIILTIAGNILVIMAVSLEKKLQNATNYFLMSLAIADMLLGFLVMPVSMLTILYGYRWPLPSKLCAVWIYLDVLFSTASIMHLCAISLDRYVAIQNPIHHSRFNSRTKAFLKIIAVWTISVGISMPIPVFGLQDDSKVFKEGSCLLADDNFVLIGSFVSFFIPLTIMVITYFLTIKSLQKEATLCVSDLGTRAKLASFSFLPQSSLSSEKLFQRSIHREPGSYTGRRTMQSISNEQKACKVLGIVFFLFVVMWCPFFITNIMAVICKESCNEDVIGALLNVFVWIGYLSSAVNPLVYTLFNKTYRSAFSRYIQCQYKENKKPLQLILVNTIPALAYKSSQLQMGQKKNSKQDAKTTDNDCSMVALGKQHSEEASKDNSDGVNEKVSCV
Outline: (§1)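 Recombinant cell-based systems expressing the human 5-HT2A or 5-HT2B receptor. Agonist response was read as calcium mobilisation by FLIPR, with test compound at 10 μM. Results were reported as % agonism.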

[5] = target: T4, 5-hydroxytryptamine receptor 2B (Homo sapiens, UniProt P41595); assay: Agonist activity at human recombinant 5HT2B receptor transfected in CHO K1 cells assessed as calcium mobilisation at 10 uM by FLIPR assay; assay type: functional, cell-based; outline: as §1
T4 sequence (P41595 whole entry): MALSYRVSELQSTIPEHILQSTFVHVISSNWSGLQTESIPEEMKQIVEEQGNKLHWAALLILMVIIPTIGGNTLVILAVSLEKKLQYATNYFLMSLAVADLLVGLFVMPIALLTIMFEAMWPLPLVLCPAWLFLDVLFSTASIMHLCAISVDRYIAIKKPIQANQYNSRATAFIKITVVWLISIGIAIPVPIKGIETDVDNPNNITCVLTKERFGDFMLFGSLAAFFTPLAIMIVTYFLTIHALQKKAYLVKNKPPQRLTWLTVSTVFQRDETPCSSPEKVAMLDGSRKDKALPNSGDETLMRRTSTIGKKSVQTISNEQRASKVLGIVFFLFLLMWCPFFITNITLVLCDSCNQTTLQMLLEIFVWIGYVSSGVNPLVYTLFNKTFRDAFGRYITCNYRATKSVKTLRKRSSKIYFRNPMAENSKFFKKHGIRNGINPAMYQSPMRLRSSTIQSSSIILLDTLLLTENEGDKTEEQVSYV

[6] = Intrinsic clearance in human liver microsomes; assay type: ADME, Microsome
MDR1 (human) = assay: Efflux ratio, permeability from basolateral to apical over apical to basolateral side in MDCK cells expressing human MDR1 gene; assay type: ADME, cell-based, Canis lupus familiaris; conditions: dog
[7] = target: Muscarinic acetylcholine receptor M3 (Homo sapiens) (UniProt P20309); assay: Binding affinity to M3 receptor
Muscarinic acetylcholine receptor M3 (Homo sapiens), sequence (P20309 whole entry, looked up): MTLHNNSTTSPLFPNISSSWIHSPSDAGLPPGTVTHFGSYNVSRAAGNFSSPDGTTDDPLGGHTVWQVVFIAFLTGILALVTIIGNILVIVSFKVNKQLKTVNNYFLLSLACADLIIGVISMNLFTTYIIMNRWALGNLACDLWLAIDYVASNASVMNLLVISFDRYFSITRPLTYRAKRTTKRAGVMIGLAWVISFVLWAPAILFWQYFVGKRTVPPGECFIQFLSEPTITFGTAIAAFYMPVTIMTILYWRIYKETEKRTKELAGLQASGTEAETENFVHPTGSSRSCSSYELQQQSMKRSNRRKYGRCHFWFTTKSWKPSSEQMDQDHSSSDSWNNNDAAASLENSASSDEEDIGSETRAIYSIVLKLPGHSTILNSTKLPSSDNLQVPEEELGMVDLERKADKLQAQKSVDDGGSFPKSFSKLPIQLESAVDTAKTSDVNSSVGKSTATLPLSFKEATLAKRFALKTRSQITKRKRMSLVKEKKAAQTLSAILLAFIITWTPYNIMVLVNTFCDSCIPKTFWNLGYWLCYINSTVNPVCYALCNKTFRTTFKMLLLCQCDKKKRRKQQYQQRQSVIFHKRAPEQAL

[8] = target: Voltage-gated inwardly rectifying potassium channel KCNH2 (Homo sapiens, UniProt Q12809); assay: Binding affinity to human ERG
Voltage-gated inwardly rectifying potassium channel KCNH2, sequence (Q12809 whole entry): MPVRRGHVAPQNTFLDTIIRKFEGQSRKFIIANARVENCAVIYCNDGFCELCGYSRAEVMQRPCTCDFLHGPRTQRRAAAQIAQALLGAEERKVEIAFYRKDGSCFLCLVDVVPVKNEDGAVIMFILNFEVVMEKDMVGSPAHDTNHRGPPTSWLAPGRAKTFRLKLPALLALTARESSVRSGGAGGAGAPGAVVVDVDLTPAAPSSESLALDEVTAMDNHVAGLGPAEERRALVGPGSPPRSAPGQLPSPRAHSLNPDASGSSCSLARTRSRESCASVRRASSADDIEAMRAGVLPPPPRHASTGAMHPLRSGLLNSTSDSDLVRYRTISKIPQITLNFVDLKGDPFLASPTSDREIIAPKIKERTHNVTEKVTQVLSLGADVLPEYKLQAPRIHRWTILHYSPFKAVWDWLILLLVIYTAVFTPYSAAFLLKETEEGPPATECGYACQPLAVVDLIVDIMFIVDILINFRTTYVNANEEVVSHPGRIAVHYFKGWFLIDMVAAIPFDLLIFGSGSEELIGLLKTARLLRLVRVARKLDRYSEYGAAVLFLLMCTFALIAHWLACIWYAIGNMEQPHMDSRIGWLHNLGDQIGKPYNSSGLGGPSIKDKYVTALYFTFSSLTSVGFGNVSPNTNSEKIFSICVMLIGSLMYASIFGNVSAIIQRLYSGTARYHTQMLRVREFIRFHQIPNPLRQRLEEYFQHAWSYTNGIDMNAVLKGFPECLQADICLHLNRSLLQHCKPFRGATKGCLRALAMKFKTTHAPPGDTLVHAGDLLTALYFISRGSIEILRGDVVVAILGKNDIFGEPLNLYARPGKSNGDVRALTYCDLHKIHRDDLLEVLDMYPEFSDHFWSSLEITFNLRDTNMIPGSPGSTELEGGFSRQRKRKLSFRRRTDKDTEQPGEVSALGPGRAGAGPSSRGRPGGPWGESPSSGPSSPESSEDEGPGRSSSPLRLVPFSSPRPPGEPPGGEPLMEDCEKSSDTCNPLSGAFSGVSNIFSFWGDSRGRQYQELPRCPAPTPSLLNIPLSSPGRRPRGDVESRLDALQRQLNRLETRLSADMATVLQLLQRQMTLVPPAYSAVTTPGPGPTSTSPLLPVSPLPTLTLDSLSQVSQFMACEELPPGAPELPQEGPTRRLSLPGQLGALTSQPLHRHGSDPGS

Canis familiaris [9] = assay: Increase of urethral pressure in iv dosed dog; assay type: functional, Canis lupus familiaris, Urethra
Outline: (§2)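 Anaesthetised dogs, two animals, in a urethral function model. Compound was given by intravenous infusion. Peak urethral pressure was recorded as % increase, alongside measured free plasma concentrations.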

[10] = target: Beta-2 adrenergic receptor (Homo sapiens) (UniProt P07550); assay: Binding affinity to beta2 receptor
Beta-2 adrenergic receptor (Homo sapiens), sequence (P07550 whole entry, looked up): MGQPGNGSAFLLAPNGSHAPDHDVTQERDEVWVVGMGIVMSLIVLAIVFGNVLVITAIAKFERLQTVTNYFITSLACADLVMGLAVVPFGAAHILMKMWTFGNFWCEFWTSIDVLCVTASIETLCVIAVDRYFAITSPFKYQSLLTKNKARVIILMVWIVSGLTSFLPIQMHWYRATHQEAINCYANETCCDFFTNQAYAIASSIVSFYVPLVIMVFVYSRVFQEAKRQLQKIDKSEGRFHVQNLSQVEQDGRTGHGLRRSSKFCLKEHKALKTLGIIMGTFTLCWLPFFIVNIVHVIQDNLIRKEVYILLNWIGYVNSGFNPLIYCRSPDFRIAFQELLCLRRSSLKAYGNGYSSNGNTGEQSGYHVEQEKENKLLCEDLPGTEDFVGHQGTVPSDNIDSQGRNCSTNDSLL

Canis familiaris [11] = assay: Free plasma concentration in iv dosed dog; assay type: ADME, organism-based, Canis lupus familiaris; conditions: in vivo; outline: as §2
[12] = target: T4, 5-hydroxytryptamine receptor 2B; assay: Agonist activity at human recombinant 5HT2B receptor transfected in CHO K1 cells assessed as calcium mobilisation by FLIPR assay; assay type: functional, cell-based
[13] = target: 5-hydroxytryptamine receptor 1B (Homo sapiens) (UniProt P28222); assay: Binding affinity to 5HT1B receptor
5-hydroxytryptamine receptor 1B (Homo sapiens), sequence (P28222 whole entry): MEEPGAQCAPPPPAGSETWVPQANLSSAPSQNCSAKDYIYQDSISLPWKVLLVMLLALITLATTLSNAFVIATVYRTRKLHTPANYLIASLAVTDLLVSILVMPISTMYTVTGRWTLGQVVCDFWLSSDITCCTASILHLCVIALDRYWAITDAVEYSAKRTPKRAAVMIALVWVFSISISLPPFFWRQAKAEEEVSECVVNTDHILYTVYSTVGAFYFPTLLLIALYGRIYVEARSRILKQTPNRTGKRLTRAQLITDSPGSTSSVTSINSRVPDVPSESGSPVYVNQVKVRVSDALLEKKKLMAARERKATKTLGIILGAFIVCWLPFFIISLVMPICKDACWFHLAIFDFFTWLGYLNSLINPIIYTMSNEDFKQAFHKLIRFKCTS

[14] = Ratio of drug level in CSF to free plasma in iv dosed dog; assay type: ADME, organism-based, Canis lupus familiaris; conditions: in vivo
[15] = target: T3, 5-hydroxytryptamine receptor 2A; assay: Agonist activity at human recombinant 5HT2A receptor transfected in CHO K1 cells assessed as calcium mobilisation by FLIPR assay; assay type: functional, cell-based
[16] = target: 5-hydroxytryptamine receptor 4 (Homo sapiens) (UniProt Q13639); assay: Binding affinity to 5HT4E receptor
5-hydroxytryptamine receptor 4 (Homo sapiens), sequence (Q13639 whole entry): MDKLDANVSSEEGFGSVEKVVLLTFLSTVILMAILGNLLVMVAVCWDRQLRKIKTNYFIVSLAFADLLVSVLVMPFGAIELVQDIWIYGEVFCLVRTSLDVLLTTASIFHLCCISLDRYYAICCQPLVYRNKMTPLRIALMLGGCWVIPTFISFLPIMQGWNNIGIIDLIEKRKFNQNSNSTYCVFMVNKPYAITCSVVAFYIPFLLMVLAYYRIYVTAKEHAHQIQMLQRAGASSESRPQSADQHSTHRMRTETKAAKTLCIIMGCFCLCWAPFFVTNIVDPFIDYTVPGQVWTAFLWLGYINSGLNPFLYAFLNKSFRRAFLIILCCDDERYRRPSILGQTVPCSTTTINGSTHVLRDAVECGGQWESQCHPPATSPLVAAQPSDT

[17] = Binding affinity to calcium ion channel at L-verapamil site
[18] = target: D(3) dopamine receptor (Homo sapiens) (UniProt P35462); assay: Binding affinity to dopamine D3 receptor
D(3) dopamine receptor (Homo sapiens), sequence (P35462 whole entry): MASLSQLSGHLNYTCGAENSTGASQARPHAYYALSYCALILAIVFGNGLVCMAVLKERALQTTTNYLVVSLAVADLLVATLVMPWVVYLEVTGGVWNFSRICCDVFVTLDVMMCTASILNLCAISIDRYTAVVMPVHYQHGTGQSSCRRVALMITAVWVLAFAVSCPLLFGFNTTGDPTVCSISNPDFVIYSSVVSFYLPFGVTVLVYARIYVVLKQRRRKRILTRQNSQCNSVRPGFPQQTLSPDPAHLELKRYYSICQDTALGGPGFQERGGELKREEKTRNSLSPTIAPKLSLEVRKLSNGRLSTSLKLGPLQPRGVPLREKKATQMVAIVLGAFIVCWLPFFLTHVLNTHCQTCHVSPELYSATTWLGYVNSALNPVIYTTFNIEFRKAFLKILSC

| SMILES | EC50 [1] | Emax [2] | logD [3] | Activity [4] | Activity [5] | microsomal CLint [6] | further results |
| --- | --- | --- | --- | --- | --- | --- | --- |
| Cc1cc(=O)n(CCCOc2cccc(Cl)c2)c(N2CCNCC2)n1 | 262 nM | 86% | 1.2 | – | – | – | – |
| CCn1c(CCc2ccccc2Cl)nc(N2CCNCC2)cc1=O | 21 nM | 50% | 1.9 | 16% | < 5% | 30 µL/min/mg | efflux ratio (MDR1 (human)): 4.3 |
| Cc1cc(=O)n(CCCOc2ccc(F)cc2)c(N2CCNCC2)n1 | > 10000 nM | – | 0.7 | – | – | – | – |
| Cc1cc(=O)n(CCCOc2ccc(Cl)cc2)c(N2CCNCC2)n1 | 899 nM | 91% | – | – | – | – | – |
| Cn1c(COc2ccc(C(F)(F)F)cc2)nc(N2CCNCC2)cc1=O | > 10000 nM | – | 1.1 | – | – | 8 µL/min/mg | – |
| Cn1c(COc2cccc(Cl)c2)nc(N2CCNCC2)cc1=O | 493 nM | 66% | 1 | – | – | < 7 µL/min/mg | – |
| Cc1cc(=O)n(CCCOCc2ccccc2)c(N2CCNCC2)n1 | > 10000 nM | – | – | – | – | – | – |
| Cc1cc(=O)n(CCCc2ccccc2)c(N2CCNCC2)n1 | > 10000 nM | – | – | – | – | – | – |
| Cc1cc(=O)n(CCCOc2ccccc2F)c(N2CCNCC2)n1 | 77 nM | 92% | 0.45 | 39% | 35% | – | – |
| Cn1c(CCc2cccc(Cl)c2)nc(N2CCNCC2)cc1=O | 96 nM | 59% | 1.2 | 57% | < 5% | < 7 µL/min/mg | efflux ratio (MDR1 (human)): 4 |
| C[C@@H]1CNCCN1c1ccc(=O)n(CCOc2ccccc2C(F)(F)F)n1 | 47 nM | 45% | 1.4 | 50% | < 10% | 15 µL/min/mg | efflux ratio (MDR1 (human)): 3.4 |
| Cn1c(CCc2ccccc2)nc(N2CCNCC2)cc1=O | 275 nM | 43% | 0.6 | 13% | < 5% | < 7 µL/min/mg | efflux ratio (MDR1 (human)): 3.4 |
| C[C@@H]1CNCCN1c1cc(=O)n(C)c(COc2ccccc2C(F)(F)F)n1 | – | – | – | – | – | – | Activity [7]: > 1 µM; Ki [8]: > 13000 nM; Activity (Canis familiaris [9]): 20%; Activity [10]: > 1 µM; Cp (Canis familiaris [11]): 19 nM; EC50 [12]: > 10000 nM; Activity [13]: 210 nM; Ratio [14]: 0.34; EC50 [15]: > 1500 nM; Activity [16]: > 1 µM; Activity [17]: > 1 µM; Activity [18]: 480 nM |
| Cc1cc(=O)n(CCCOc2cccc(F)c2)c(N2CCNCC2)n1 | > 10000 nM | – | 0.8 | – | – | – | – |
| CCn1c(COc2cccc(C#N)c2)nc(N2CCNCC2)cc1=O | 112 nM | 77% | 0.4 | – | – | < 7 µL/min/mg | – |
| Cn1c(N2CCNCC2)nc(CCc2cccc(Cl)c2)cc1=O | > 10000 nM | – | 1.3 | – | – | < 7 µL/min/mg | – |
| Cc1cc(=O)n(CCCOc2ccccc2Cl)c(N2CCNCC2)n1 | 56 nM | 83% | 1 | 58% | 46% | 27 µL/min/mg | – |
| Cn1c(COc2ccc(Cl)cc2)nc(N2CCNCC2)cc1=O | > 10000 nM | – | 0.8 | – | – | < 7 µL/min/mg | – |
| Cc1cc(=O)n(CCCOc2ccccc2)c(N2CCNCC2)n1 | 1020 nM | 77% | 0.7 | 44% | 57% | 26 µL/min/mg | efflux ratio (MDR1 (human)): 1.6 |
| CCn1c(COc2cc(F)ccc2Cl)nc(N2CCNCC2)cc1=O | 103 nM | 46% | 1.4 | – | – | < 7 µL/min/mg | – |
| Cn1c(COc2cccc(C#N)c2)nc(N2CCNCC2)cc1=O | 319 nM | 63% | 0.3 | – | – | < 7 µL/min/mg | – |

Continued, in another order:

| EC50 [1] | Emax [2] | logD [3] | Activity [4] | Activity [5] | microsomal CLint [6] | SMILES | further results |
| --- | --- | --- | --- | --- | --- | --- | --- |
| 64 nM | 59% | 1.8 | 45% | 6% | 29 µL/min/mg | C[C@@H]1CNCCN1c1cc(=O)n(C)c(CCc2ccccc2C(F)(F)F)n1 | – |
| 487 nM | 49% | 1.3 | – | – | – | Cn1c(COc2cccc(C(F)(F)F)c2)nc(N2CCNCC2)cc1=O | – |
| 73 nM | 61% | 0.8 | – | – | 11 µL/min/mg | Cn1c(COc2ccccc2Cl)nc(N2CCNCC2)cc1=O | – |
| 262 nM | 50% | 1 | 58% | < 5% | < 7 µL/min/mg | C[C@@H]1CNCCN1c1cc(=O)n(C)c(CCc2ccccc2)n1 | – |
| 361 nM | 48% | 1 | – | – | < 7 µL/min/mg | Cn1c(COc2cc(F)ccc2Cl)nc(N2CCNCC2)cc1=O | – |
| 26 nM | 59% | 1.6 | 76% | 13% | < 10 µL/min/mg | C[C@@H]1CNCCN1c1cc(=O)n(C)c(CCc2cccc(Cl)c2)n1 | efflux ratio (MDR1 (human)): 3.7 |
| 163 nM | 84% | 0.9 | – | – | 16 µL/min/mg | Cc1cc(=O)n(CCCOc2ccccc2)c(N2CCNC[C@H]2C)n1 | – |
| 160 nM | 84% | 1.5 | – | – | < 7 µL/min/mg | Cc1ccc(Cl)cc1OCc1nc(N2CCNCC2)cc(=O)n1C | – |
| 21 nM | 46% | 1.6 | 27% | < 5% | 24 µL/min/mg | C[C@@H]1CNCCN1c1cc(=O)n(C)c(CCc2ccccc2Cl)n1 | efflux ratio (MDR1 (human)): 3.1 |
| 46 nM | 84% | 1 | – | – | < 7 µL/min/mg | Cc1ccc(F)cc1OCc1nc(N2CCNCC2)cc(=O)n1C | – |
| 26 nM | 59% | 1.4 | 50% | < 5% | 18 µL/min/mg | Cc1ccccc1CCc1nc(N2CCNC[C@H]2C)cc(=O)n1C | efflux ratio (MDR1 (human)): 3.5 |
| 30 nM | 72% | 1.4 | – | – | 14 µL/min/mg | Cn1c(COc2ccccc2C(F)(F)F)nc(N2CCNCC2)cc1=O | – |
| 228 nM | 60% | 0.8 | – | – | < 7 µL/min/mg | Cc1ccccc1OCc1nc(N2CCNCC2)cc(=O)n1C | – |
